Results on 8 compounds are retold here after ChEMBL document CHEMBL1154145, “Inhibitory effect of macabarterin, a polyoxygenated ellagitannin from Macaranga barteri, on human neutrophil respiratory burst activity” (J Nat Prod, 2008).

Molecules are shown by their SMILES. ≈ marks a conversion by molar mass, not a printed value.

A short description of assay [1]: Antiinflammatory activity in human neutrophils assessed as respiratory burst inhibition at 1000 ug/ml by WST-1 assay. It counts as functional. As to conditions: Neutrophil. The method, boiled down:
(§1)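 Neutrophils came from heparinized blood of healthy volunteers, diluted with modified Hank's solution (MHS, pH 7.4), left 20 min at RT, then Ficoll-separated (>97% trypan-blue viable). 1.0 × 10^4 cells/mL in MHS with 250 µM WST-1 and compound were equilibrated at 37 °C. Opsonized zymosan A (15 mg/mL, pooled human serum) was added to start the reaction. A450 was read. Inhibition was calculated against a DMSO blank from five replicates.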
(In general: Tetrazolium dyes change colour on reduction, which living cells bring about.)

Assay [2] in a line: Antiinflammatory activity in human neutrophils assessed inhibition of superoxide anions production. It counts as functional, cell-based. As to conditions: Neutrophil. The method, boiled down:
as §1

By inhibition is commonly meant the relative decrease from the control value, in per cent. For `COc1c(O)cc2c(=O)oc3c(O)c(O)cc4c(=O)oc1c2c34`, the inhibition at 1000 µg/mL in assay [1] was determined as 13.7%.

Turning to `COc1c(O[C@@H]2OC[C@@H](O)[C@H](O)[C@H]2O)cc2c(=O)oc3c(O)c(O)cc4c(=O)oc1c2c34`, in assay [1], the inhibition at 1000 µg/mL is 29.1%.

The term IC50 denotes the concentration that inhibits the measured activity by half. Read a high IC50 as weaker potency in that assay. Take `CC(=O)Oc1ccccc1C(=O)O` [ASPIRIN]: the inhibition at 1000 µg/mL in assay [1] turned out to be 70.5%. Moreover, the IC50 in assay [2] was found to be 279 µg/mL (≈ 1550 µM).

As for `O=c1oc2c(O)c(O)cc3c(=O)oc4c(O)c(O)cc1c4c23` [ELLAGIC ACID], in assay [1], the inhibition at 1000 µg/mL came to 27.1%.

Consider `O=C(O)c1cc(O)c(O)c(O)c1` [GALLIC ACID], for which the inhibition at 1000 µg/mL in assay [1] is 42.9%.

As for `COc1ccc2c(c1)c(CC(=O)O)c(C)n2C(=O)c1ccc(Cl)cc1` [INDOMETHACIN], the inhibition at 1000 µg/mL in assay [1] came to 58.8%. Further, in assay [2], the IC50 amounted to 758 µg/mL (≈ 2120 µM).

For the compound `O=C(O[C@@H]1O[C@@H]2COC(=O)c3cc(O)c(O)c(O)c3-c3c(cc(O)c(O)c3O)C(=O)O[C@@H]3[C@H]1OC(=O)c1cc(O)c(O)c4c1C1C5(C[C@]6(O)OC[C@@H](O)[C@@H]6C[C@@H]5C(O)(O)C(O)(O)[C@]1(O)O4)C(=O)O[C@@H]32)c1cc(O)c(O)c(O)c1` (stereo partly specified) [MACABARTERIN], the inhibition at 1000 µg/mL in assay [1] was 73.2%. The compound also gave an IC50 in assay [2] of 821 µg/mL (≈ 746 µM).

For the compound `COc1cc2ccc(=O)oc2cc1O` [SCOPOLETIN], the inhibition at 1000 µg/mL in assay [1] came to 31.2%.
